# Biological target: 3',5'-cyclic-AMP phosphodiesterase 4B (Homo sapiens) (UniProt Q07343)
# Experiment: Inhibition of recombinant His-tagged PDE4B using cAMP as substrate at 30 uM preincubated for 15 mins before substrate addition measured after 1 hr by luminescence assay
# Method in brief: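 PDE4B cDNA expressed as His-tagged protein in baculovirus-infected Sf9 cells, Ni-NTA purified. 10 ng enzyme preincubated 15 min with compound or DMSO vehicle, then 1 h with 5 µM cAMP, using a PDElight HTS cAMP phosphodiesterase kit. Reaction stopped, detection reagent added for 10 min in the dark, luminescence read. % inhibition = (RLU vehicle − RLU inhibitor)/RLU vehicle × 100.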
# Chain of 3',5'-cyclic-AMP phosphodiesterase 4B (Homo sapiens) (Q07343 whole entry): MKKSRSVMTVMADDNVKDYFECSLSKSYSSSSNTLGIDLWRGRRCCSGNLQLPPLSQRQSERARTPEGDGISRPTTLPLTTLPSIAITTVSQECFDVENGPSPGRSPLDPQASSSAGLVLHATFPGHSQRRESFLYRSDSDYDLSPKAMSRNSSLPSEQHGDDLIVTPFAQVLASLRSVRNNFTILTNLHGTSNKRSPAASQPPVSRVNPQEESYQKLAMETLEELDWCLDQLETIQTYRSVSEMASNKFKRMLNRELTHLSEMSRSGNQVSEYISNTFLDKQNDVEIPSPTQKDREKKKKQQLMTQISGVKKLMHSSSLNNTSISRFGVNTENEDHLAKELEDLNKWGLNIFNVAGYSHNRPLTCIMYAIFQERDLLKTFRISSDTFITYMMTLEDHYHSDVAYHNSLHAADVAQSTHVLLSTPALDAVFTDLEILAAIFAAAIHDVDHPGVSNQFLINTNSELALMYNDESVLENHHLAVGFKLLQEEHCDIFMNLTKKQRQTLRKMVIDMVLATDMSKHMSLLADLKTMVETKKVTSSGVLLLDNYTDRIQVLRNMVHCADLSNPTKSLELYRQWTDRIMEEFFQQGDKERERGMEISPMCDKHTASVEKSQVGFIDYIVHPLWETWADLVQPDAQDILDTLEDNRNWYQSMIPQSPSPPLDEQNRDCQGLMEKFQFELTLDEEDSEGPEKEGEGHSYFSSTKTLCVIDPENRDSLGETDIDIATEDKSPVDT
row,inhibition [%],Compound
1,23.5,COC(=O)c1c(C)nc(OC)c(C#N)c1-c1ccc(C(F)(F)F)cc1
2,43.2,COC(=O)c1c(C)nc(OC)c(C#N)c1-c1ccc(F)cc1
3,42.3,CCOC(=O)c1c(C)nc(OCC)c(C#N)c1-c1ccc(F)cc1
4,21.5,COC(=O)c1c(C)nc(OC)c(C#N)c1-c1ccc(F)cc1F
5,43.7,CCOC(=O)c1c(C)nc(OCC)c(C#N)c1-c1ccc(Br)cc1
6,20.4,CCOC(=O)c1c(C)nc(OCC)c(C#N)c1-c1ccc(F)cc1F
7,38.4,COC(=O)c1c(C)nc(OC)c(C#N)c1-c1ccccc1
8,44.8,COC(=O)c1c(C)nc(OC)c(C#N)c1-c1ccc(Br)cc1
9,22.4,COC(=O)c1c(C)nc(OC)c(C#N)c1-c1c(F)cc(Br)cc1F
10,65.9,CCOC(=O)c1c(C)nc(OCC)c(C#N)c1-c1ccc(OC)cc1
11,64.1,COC(=O)c1c(C)nc(OC)c(C#N)c1-c1ccc(OC)cc1

# From ChEMBL document CHEMBL1932943, “Montmorillonite K-10 mediated green synthesis of cyano pyridines: Their evaluation as potential inhibitors of PDE4” (Eur J Med Chem, 2012)
